Values belong to the molecule of their own block, whether it stands above or below them.
B1: His-tagged scRev7 (S. cerevisiae Rev7) (natural protein)
chain: MNRWVEKWLRVYLKCYINLILFYRNVYPPQSFDYTTYQSFNLPQFVPINRHPALIDYIEELILDVLSKLTHVYRFSICIINKKNDLCIEKYVLDFSELQHVDKDDQIITETEVFDEFRSSLNSLIMHLEKLPKVNDDTITFEAVINAIELELGHKLDRNRRVDSLEEKAEIERDSNWVKCQEDENLPDNNGFQPPKIKLTSLVGSDVGPLIIHQFSEKLISGDDKILNGVYSQYEEGESIFGSLF

Tests used:
[1] = test system: scRev7; experiment: SEC oligomeric state and stoichiometry; set-up: species or system S. cerevisiae; settings: 20 mM Tris, 100 mM NaCl, 2 mM EDTA, 1 mM DTT, pH 8
Method in brief: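 scRev7 (MCS-1) co-expressed with scRev3 fragments or mutants (MCS-2) from pETDuet-1 in E. coli BL21(DE3); empty MCS-2 for apo-scRev7. Grown in 1L LB at 37 °C, induced with 1 mM IPTG at 20 °C overnight. Lysed by sonication in 20 mM sodium phosphate, 300 mM NaCl, 10 mM imidazole. Cobalt affinity, then Superdex 75 or 200 SEC with comparison of elution volumes.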

[2] = biological target: T1, MBP-scRev7 (Saccharomyces cerevisiae, UniProt P38927); experiment: ITC of scRev3 peptides titrated into MBP-scRev7; assay type: binding, S. cerevisiae; settings: 25 °C, 50 mM Tris, 100 mM NaCl, pH 8.4, 300 μM peptide titrated into 30 μM MBP-scRev7 in 2.5 μl increments, Fig. S5C
T1 sequence (P38927 1-245): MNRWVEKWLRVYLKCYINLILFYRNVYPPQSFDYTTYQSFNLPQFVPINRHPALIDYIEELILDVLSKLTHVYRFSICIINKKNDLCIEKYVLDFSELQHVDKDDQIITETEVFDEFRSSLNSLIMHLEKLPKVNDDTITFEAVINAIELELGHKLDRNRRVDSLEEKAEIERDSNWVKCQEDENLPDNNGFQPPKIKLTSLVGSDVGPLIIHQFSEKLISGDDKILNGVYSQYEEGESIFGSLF

[3] = biological target: T2, scRev3-RBM12 (residues 510-629), co-expressed with scRev7 (S. cerevisiae, UniProt P14284 510-629); experiment: AUC
T2 sequence: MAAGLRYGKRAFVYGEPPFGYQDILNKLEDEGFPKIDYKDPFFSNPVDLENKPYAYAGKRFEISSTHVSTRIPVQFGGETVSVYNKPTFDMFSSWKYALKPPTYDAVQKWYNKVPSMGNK

[4] = biological target: T3, truncated scRev3 fragment containing RBM2, but not RBM1 (residues 545-629) (S. cerevisiae, UniProt P14284 545-629); experiment: SEC
T3 sequence: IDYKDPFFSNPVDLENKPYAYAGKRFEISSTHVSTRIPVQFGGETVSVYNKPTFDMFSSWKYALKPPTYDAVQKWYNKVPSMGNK

[5] = biological target: T4, scRev7 fused to the maltose binding protein (MBP-scRev7) (S. cerevisiae, UniProt P38927 1-245); experiment: ITC
T4 sequence: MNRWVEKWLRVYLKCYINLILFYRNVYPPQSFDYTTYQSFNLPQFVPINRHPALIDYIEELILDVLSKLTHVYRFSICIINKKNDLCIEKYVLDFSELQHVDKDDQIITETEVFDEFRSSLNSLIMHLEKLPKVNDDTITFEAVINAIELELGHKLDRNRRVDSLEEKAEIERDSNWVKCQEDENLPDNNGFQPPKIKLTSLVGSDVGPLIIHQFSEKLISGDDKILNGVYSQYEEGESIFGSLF

[6] = biological target: B1; experiment: AUC
[7] = test system: scRev7; experiment: Y2H of scRev7 and scRev3 fragments; assay type: binding, S. cerevisiae; settings: scRev7-AD with scRev3 fragment-BD; yeast PJ694-A, 5 to 7 days at 30 °C
Method in brief: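 GAL4 AD and BD fusions of scRev7 and scRev3 RBM1, RBM2 or RBM12 (WT or mutant), tested in both orientations. Cells were transformed with 2.0 ug of each vector and grown in -LW broth at 30 °C for 3 to 5 days. They were then pelleted, resuspended in sterile water to normalise OD, serially diluted, and plated on -LW and -AHLW. Controls were empty vectors (negative) and AD/BD-fused mouse Rev7 dimerization (positive).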

Molecule: apo-scRev7: scRev7 overexpressed alone (MCS-2 of pETDuet-1 empty)
SEC elution volume comparison [1]: elute at similar volumes

Molecule: scRev3-zipper: scRev3-zipper (residues 573–594), linker region preceding RBM2 (SSTHVSTRIPVQFGGETVSVYN)
binding (heat release) [2]: no heat release that would be consistent with binding

Molecule: scRev7/scRev3-RBM1: scRev7 co-expressed with scRev3-RBM1
SEC elution volume comparison [1]: elute at similar volumes

Molecule: scRev7/scRev3-RBM2: scRev7 co-expressed with scRev3-RBM2, 1:1 complex
SEC elution volume comparison [1]: elute at similar volumes

Molecule: B1
stoichiometry N [3]: 2 scRev7 per scRev3-RBM12
stoichiometry N [4]: 1

stoichiometry N [5]: 1
Molecule: MAAGLRYGKRAFVYGEPPFGYQDILNKLEDEGFPK [scRev3-RBM1 peptide (residues 510-544) used for ITC]

stoichiometry N [5]: 1
Molecule: KPTFDMFSSWKYALKPPTYDAVQKWYNKVPSMGNK [scRev3-RBM2 peptide (residues 595-629) used for ITC]

stoichiometry N [6]: 1
Molecule: KPTFDMFSSWKYALKPPTYDAVQKWYNKVPSMGNK (domain or fragment) [scRev3-RBM2 (residues 595-629), co-expressed with scRev7]

B2: scRev3-RBM12: scRev3-RBM12 (residues 510–629), longer scRev3 construct containing both RBMs (protein)
chain: MAAGLRYGKRAFVYGEPPFGYQDILNKLEDEGFPKIDYKDPFFSNPVDLENKPYAYAGKRFEISSTHVSTRIPVQFGGETVSVYNKPTFDMFSSWKYALKPPTYDAVQKWYNKVPSMGNK
growth on -AHLW plates [7]: yeast grew on plates lacking adenine, histidine, leucine, and tryptophan

From article PMC9926120 (The Journal of Biological Chemistry, 2022)
